# Measurements as given in ChEMBL document CHEMBL4004797, “Design and synthesis of formononetin-dithiocarbamate hybrids that inhibit growth and migration of PC-3 cells via MAPK/Wnt signaling pathways” (Eur J Med Chem, 2017).
# Activity calls are given as the source filed them. No cut-off for these calls is given here.
# Tests used:
# MGC-803 = assay: Cytotoxicity against human MGC803 cells assessed as inhibition of cell viability after 48 hrs by MTT assay; format: functional, cell-based; details: MGC-803, 48 h
# Summary of the method: (§1)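 Cells grown in RPMI 1640 with 10% FBS, penicillin and streptomycin at 37 °C under 5% CO2. After 24 h, medium replaced with medium containing various concentrations. Exposure 48 h, then MTT read-out at 570 nm. IC50 is the concentration giving 50% proliferation inhibition, from dose-response curves; mean ± SD of three independent experiments.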
# ECa-109 cell line = assay: Cytotoxicity against human EC109 cells assessed as inhibition of cell viability after 48 hrs by MTT assay; format: functional, cell-based; details: ECa-109, 48 h; summary of the method: as §1
# PC-3 [1] = assay: Cytotoxicity against human PC3 cells assessed as inhibition of cell viability after 48 hrs by MTT assay; format: functional, cell-based; details: for IC50: PC-3, 48 h; summary of the method: as §1
# GES1 = assay: Cytotoxicity against human GES-1 cells assessed as inhibition of cell viability after 48 hrs by MTT assay; format: cell-based; details: GES1, 48 h; summary of the method: as §1
# PC-3 [2] = assay: Cytotoxicity against human PC3 cells assessed as inhibition of cell growth at 2.5 uM after 6 to 12 hrs by MTT assay; format: functional, cell-based
# PC-3 [3] = assay: Anticlonogenic activity against human PC3 cells assessed as colony formation efficiency at 2.5 uM after 1 week by crystal violet staining-based assay relative to control; format: functional
# Summary of the method: (§2)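 PC-3 cells seeded, grown 24 h, then given fresh medium containing a range of concentrations and treated for one week. Washed with PBS, fixed in 4% paraformaldehyde, stained with 0.1% crystal violet, imaged. Colonies counted and colony formation efficiency calculated relative to control. Three independent experiments.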
# PC-3 [4] = assay: Anticlonogenic activity against human PC3 cells at 2.5 uM after 1 week by crystal violet staining-based assay; format: functional, cell-based; summary of the method: as §2
# Homo sapiens = organism: Homo sapiens; assay: Inhibition of ERK phosphorylation in human PC3 cells after 48 hrs by Western blot analysis; format: cell-based
# Summary of the method: (§3)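 PC-3 cells exposed 48 h to 0, 0.1, 0.5 or 2.5 μM. RIPA lysates, BCA protein assay, SDS-PAGE, nitrocellulose transfer, 5% milk block, primary antibodies overnight at 4 °C against p-ERK, p-c-Jun, c-Myc, p38 and p-p38, secondary 1:5000 for 2 h, ECL detection. Levels quantified from three independent experiments.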
# [5] = target: Transcription factor Jun (Homo sapiens) (UniProt P05412); assay: Inhibition of c-Jun phosphorylation in human PC3 cells after 48 hrs by Western blot analysis; format: cell-based; summary of the method: as §3
# Sequence of Transcription factor Jun (Homo sapiens) (P05412 whole entry): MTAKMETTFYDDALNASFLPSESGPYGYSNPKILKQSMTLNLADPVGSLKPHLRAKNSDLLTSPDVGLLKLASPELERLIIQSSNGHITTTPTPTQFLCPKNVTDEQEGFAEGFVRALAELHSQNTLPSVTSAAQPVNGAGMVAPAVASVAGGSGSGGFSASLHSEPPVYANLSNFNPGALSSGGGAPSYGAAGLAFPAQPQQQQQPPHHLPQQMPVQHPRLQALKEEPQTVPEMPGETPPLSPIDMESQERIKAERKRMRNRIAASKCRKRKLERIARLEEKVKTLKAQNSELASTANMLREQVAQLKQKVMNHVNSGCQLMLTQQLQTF
# PC-3 [6] = assay: Downregulation of p38 levels in human PC3 cells after 48 hrs by Western blot analysis; format: functional, cell-based; summary of the method: as §3
# [7] = target: MAP kinase p38 (Homo sapiens) (UniProt O15264+Q15759+Q16539+P53778); assay: Inhibition of p38 phosphorylation in human PC3 cells after 48 hrs by Western blot analysis; format: cell-based; summary of the method: as §3
# PC-3 [8] = assay: Cell cycle arrest in human PC3 cells assessed as accumulation at G1 phase at 0.1 uM after 48 hrs by propidium iodide staining-based flow cytometric method (reference value: 54.65%); format: functional
# PC-3 [9] = assay: Cell cycle arrest in human PC3 cells assessed as accumulation at S phase at 0.1 uM after 48 hrs by propidium iodide staining-based flow cytometric method (reference value: 26.54%); format: functional
# PC-3 [10] = assay: Cell cycle arrest in human PC3 cells assessed as accumulation at G2 phase at 0.1 uM after 48 hrs by propidium iodide staining-based flow cytometric method (reference value: 18.31%); format: functional
# PC-3 [11] = assay: Cell cycle arrest in human PC3 cells assessed as accumulation at G1 phase at 0.5 uM after 48 hrs by propidium iodide staining-based flow cytometric method (reference value: 54.65%); format: functional
# PC-3 [12] = assay: Cell cycle arrest in human PC3 cells assessed as accumulation at S phase at 0.5 uM after 48 hrs by propidium iodide staining-based flow cytometric method (reference value: 26.54%); format: functional
# PC-3 [13] = assay: Cell cycle arrest in human PC3 cells assessed as accumulation at G2 phase at 0.5 uM after 48 hrs by propidium iodide staining-based flow cytometric method (reference value: 18.31%); format: functional
# PC-3 [14] = assay: Cell cycle arrest in human PC3 cells assessed as accumulation at G1 phase at 2.5 uM after 48 hrs by propidium iodide staining-based flow cytometric method (reference value: 54.65%); format: functional
# PC-3 [15] = assay: Cell cycle arrest in human PC3 cells assessed as accumulation at S phase at 2.5 uM after 48 hrs by propidium iodide staining-based flow cytometric method (reference value: 26.54%); format: functional
# PC-3 [16] = assay: Cell cycle arrest in human PC3 cells assessed as accumulation at G2 phase at 2.5 uM after 48 hrs by propidium iodide staining-based flow cytometric method (reference value: 18.31%); format: functional
# PC-3 [17] = assay: Downregulation of cyclin D1 levels in human PC3 cells after 48 hrs by Western blot method; format: functional, cell-based
# Summary of the method: (§4)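 PC-3 cells treated 48 h at 0, 0.1, 0.5 or 2.5 μM, then lysed in RIPA buffer with protease inhibitors. Protein measured by BCA, separated by SDS-PAGE, transferred to nitrocellulose, blocked in 5% milk, probed overnight at 4 °C for cyclin D1, CDK4, cyclin A and cyclin B1, detected by ECL. Bands quantified; three independent experiments.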
# PC-3 [18] = assay: Downregulation of CDK4 levels in human PC3 cells after 48 hrs by Western blot method; format: functional, cell-based; summary of the method: as §4
# PC-3 [19] = assay: Induction of apoptosis in human PC3 cells assessed as early apoptotic cells at 0.1 uM after 48 hrs by annexin V-FITC/propidium iodide staining-based flow cytometric method (reference value: 4.7%); format: functional
# PC-3 [20] = assay: Induction of apoptosis in human PC3 cells assessed as early apoptotic cells at 0.5 uM after 48 hrs by annexin V-FITC/propidium iodide staining-based flow cytometric method (reference value: 4.7%); format: functional
# PC-3 [21] = assay: Induction of apoptosis in human PC3 cells assessed as early apoptotic cells at 2.5 uM after 48 hrs by annexin V-FITC/propidium iodide staining-based flow cytometric method (reference value: 4.7%); format: functional
# PC-3 [22] = assay: Induction of apoptosis in human PC3 cells assessed as late apoptotic cells at 0.1 uM after 48 hrs by annexin V-FITC/propidium iodide staining-based flow cytometric method (reference value: 1.3%); format: functional
# PC-3 [23] = assay: Induction of apoptosis in human PC3 cells assessed as late apoptotic cells at 0.5 uM after 48 hrs by annexin V-FITC/propidium iodide staining-based flow cytometric method (reference value: 1.3%); format: functional
# PC-3 [24] = assay: Induction of apoptosis in human PC3 cells assessed as late apoptotic cells at 2.5 uM after 48 hrs by annexin V-FITC/propidium iodide staining-based flow cytometric method (reference value: 1.3%); format: functional
# PC-3 [25] = assay: Upregulation of Bax levels in human PC3 cells at 0.1 to 2.5 uM after 48 hrs by Western blot method; format: functional, cell-based
# Summary of the method: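 Bax protein measured by Western blot in PC-3 cells after 48 h at 0, 0.1, 0.5 or 2.5 μM: RIPA lysis, SDS-PAGE, nitrocellulose transfer, overnight primary antibody at 4 °C, ECL detection.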
# PC-3 [26] = assay: Antimigratory activity in human PC3 cells at 0.1 to 2.5 uM after 48 hrs by Hoechst 33258 staining-based transwell assay; format: functional, cell-based
# Summary of the method: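 Transwell migration: upper chamber holds 10^4 PC-3 cells in medium with 1% FBS plus 0, 0.1, 0.5 or 2.5 μM compound. Lower chamber holds medium with 20% FBS as chemoattractant. After 48 h both chambers washed with PBS, stained with Hoechst 33258, and migrated cells counted by high-content imaging. Three independent experiments.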
# PC-3 [27] = assay: Upregulation of Axin levels in human PC3 cells after 48 hrs by Western blot method; format: functional, cell-based
# Summary of the method: (§5)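 Wnt pathway proteins probed by Western blot in PC-3 cells after 48 h at 0, 0.1, 0.5 or 2.5 μM. RIPA lysis, SDS-PAGE, nitrocellulose, overnight primary antibody at 4 °C, ECL detection. Expression quantified from three independent experiments.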
# PC-3 [28] = assay: Downregulation of beta-catenin levels in human PC3 cells after 48 hrs by Western blot method; format: functional, cell-based; summary of the method: as §5
# PC-3 [29] = assay: Downregulation of TCF4 levels in human PC3 cells after 48 hrs by Western blot method; format: functional, cell-based; summary of the method: as §5
# [30] = target: Myc proto-oncogene protein (Homo sapiens) (UniProt P01106); assay: Inhibition of c-Myc expression in human PC3 cells after 48 hrs by Western blot analysis
# Sequence of Myc proto-oncogene protein (Homo sapiens) (P01106 whole entry): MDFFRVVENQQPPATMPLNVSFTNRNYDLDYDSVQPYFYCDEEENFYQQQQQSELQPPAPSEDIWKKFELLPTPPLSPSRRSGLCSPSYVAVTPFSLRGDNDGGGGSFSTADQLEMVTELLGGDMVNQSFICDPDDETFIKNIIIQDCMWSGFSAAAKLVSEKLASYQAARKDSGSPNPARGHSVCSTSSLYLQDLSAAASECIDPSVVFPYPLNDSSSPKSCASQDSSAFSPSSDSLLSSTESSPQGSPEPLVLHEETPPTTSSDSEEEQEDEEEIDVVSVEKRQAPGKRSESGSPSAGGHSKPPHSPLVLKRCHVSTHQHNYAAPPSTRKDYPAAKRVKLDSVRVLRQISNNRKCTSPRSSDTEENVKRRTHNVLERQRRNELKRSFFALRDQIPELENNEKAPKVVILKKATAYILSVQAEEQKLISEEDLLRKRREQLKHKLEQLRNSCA
compound,measurement,setting,value
COc1ccc(-c2coc3cc(OCCCCCBr)ccc3c2=O)cc1,IC50,MGC-803,> 100 µM
same,IC50,ECa-109 cell line,59.1 µM
same,IC50,PC-3 [1],44.8 µM
COc1ccc(-c2coc3cc(OCCCSC(=S)N4CCN(C(C)=O)CC4)ccc3c2=O)cc1,IC50,MGC-803,39.4 µM
same,IC50,ECa-109 cell line,24.7 µM
same,IC50,PC-3 [1],4.31 µM
COc1ccc(-c2coc3cc(OCCBr)ccc3c2=O)cc1,IC50,MGC-803,> 100 µM
same,IC50,ECa-109 cell line,55.1 µM
same,IC50,PC-3 [1],41.9 µM
COc1ccc(-c2coc3cc(O)ccc3c2=O)cc1 [FORMONONETIN],IC50,MGC-803,> 100 µM
same,IC50,ECa-109 cell line,> 100 µM
same,IC50,PC-3 [1],57 µM
COc1ccc(-c2coc3cc(OCCSC(=S)N4CCN(C(=O)OC(C)(C)C)CC4)ccc3c2=O)cc1,IC50,MGC-803,11.6 µM
same,IC50,ECa-109 cell line,4.09 µM
same,IC50,PC-3 [1],3.64 µM
COc1ccc(-c2coc3cc(OCCCCBr)ccc3c2=O)cc1,IC50,MGC-803,52.7 µM
same,IC50,ECa-109 cell line,66.3 µM
same,IC50,PC-3 [1],55.6 µM
COc1ccc(-c2coc3cc(OCCCSC(=S)N4CCN(C(=O)OC(C)(C)C)CC4)ccc3c2=O)cc1,IC50,MGC-803,6.07 µM
same,IC50,ECa-109 cell line,3.54 µM
same,Activity,PC-3 [1],Dose-dependent effect
same,IC50,PC-3 [1],1.97 µM
same,IC50,GES1,> 100 µM
same,growth inhibition (GI),PC-3 [2],Active
same,Activity,PC-3 [3],6%
same,Activity,PC-3 [4],Dose-dependent effect
same,inhibition,Homo sapiens,Dose-dependent effect
same,inhibition,[5],Dose-dependent effect
same,Activity,PC-3 [6],Dose-dependent effect
same,inhibition,[7],Dose-dependent effect
same,Activity,PC-3 [8],55.6%
same,Activity,PC-3 [9],26.75%
same,Activity,PC-3 [10],17.3%
same,Activity,PC-3 [11],61.29%
same,Activity,PC-3 [12],29.69%
same,Activity,PC-3 [13],9.1%
same,Activity,PC-3 [14],83.32%
same,Activity,PC-3 [15],10.33%
same,Activity,PC-3 [16],3.66%
same,Activity,PC-3 [17],Dose-dependent effect
same,Activity,PC-3 [18],Dose-dependent effect
same,Activity,PC-3 [19],6.2%
same,Activity,PC-3 [20],5.7%
same,Activity,PC-3 [21],5.5%
same,Activity,PC-3 [22],1.1%
same,Activity,PC-3 [23],1.3%
same,Activity,PC-3 [24],0.9%
same,Activity,PC-3 [25],inactive
same,Activity,PC-3 [26],Dose-dependent effect
same,Activity,PC-3 [27],Dose-dependent effect
same,Activity,PC-3 [28],Dose-dependent effect
same,Activity,PC-3 [29],Dose-dependent effect
same,inhibition,[30],Dose-dependent effect
COc1ccc(-c2coc3cc(OCCCSC(=S)N4CCN(C)CC4)ccc3c2=O)cc1,IC50,MGC-803,21.9 µM
same,IC50,ECa-109 cell line,24.2 µM
same,IC50,PC-3 [1],2.21 µM
CCN1CCN(C(=S)SCCCOc2ccc3c(=O)c(-c4ccc(OC)cc4)coc3c2)CC1,IC50,MGC-803,54 µM
same,IC50,ECa-109 cell line,36.9 µM
same,IC50,PC-3 [1],7.08 µM
O=c1[nH]cc(F)c(=O)[nH]1 [FLUOROURACIL],IC50,MGC-803,7.21 µM
same,IC50,ECa-109 cell line,10.3 µM
same,IC50,PC-3 [1],29.3 µM
COc1ccc(-c2coc3cc(OCCCBr)ccc3c2=O)cc1,IC50,MGC-803,64.9 µM
same,IC50,ECa-109 cell line,39.7 µM
same,IC50,PC-3 [1],62.6 µM
COc1ccc(-c2coc3cc(OCCCSC(=S)N4CCOCC4)ccc3c2=O)cc1,IC50,MGC-803,49.6 µM
same,IC50,ECa-109 cell line,34 µM
same,IC50,PC-3 [1],27.4 µM
COc1ccc(-c2coc3cc(OCCCCSC(=S)N4CCN(C(=O)OC(C)(C)C)CC4)ccc3c2=O)cc1,IC50,MGC-803,31.3 µM
same,IC50,ECa-109 cell line,8.84 µM
same,IC50,PC-3 [1],4.61 µM
COc1ccc(-c2coc3cc(OCCCSC(=S)N4CCN(Cc5ccccc5)CC4)ccc3c2=O)cc1,IC50,MGC-803,43.8 µM
same,IC50,ECa-109 cell line,25.3 µM
same,IC50,PC-3 [1],14.9 µM
COc1ccc(-c2coc3cc(OCCCSC(=S)N4CCN(c5ccccn5)CC4)ccc3c2=O)cc1,IC50,MGC-803,42 µM
same,IC50,ECa-109 cell line,38.3 µM
same,IC50,PC-3 [1],17.4 µM
COc1ccc(-c2coc3cc(OCCCSC(=S)N4CCCC4)ccc3c2=O)cc1,IC50,MGC-803,40 µM
same,IC50,ECa-109 cell line,30.8 µM
same,IC50,PC-3 [1],19.4 µM
